Publication PMC9907361 (Gastric cancer : official journal of the International …, 2021)
“Also recorded” adds a separate entry of the source.

Tests used:
cells = conditions: cited from earlier work
[1] = test system: AGS cells overexpressing WNT1; experiment: Lactose/mannose treatment of WNT1-overexpressing AGS cells; format: cell-based, human; conditions: 50 mM, 4 h preincubation
In short: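 AGS cells were transfected with HA-WNT1. Lactose or mannose (50 mM) was added 4 h before cell extraction, and the indicated proteins were then detected in the extracts.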

AGS cells = format: cell-based, human
[2] = target: human STAT3 (residues 127–688) (Homo sapiens, UniProt P40763); experiment: ITC binding of galectin-3 peptides to STAT3; conditions: abstract statement
In short: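 Human STAT3 residues 127–688 was expressed from pET22b(+) and purified. ITC was run at 25 °C. Wild-type and Y45-phosphorylated galectin-3 peptides (140 μM each) in 20 mM Tris pH 7.5, 300 mM NaCl were injected at 220 s intervals into 7 μM STAT3. Heats of dilution from buffer controls were subtracted, and data were fitted to a single set of binding sites model.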

Sequence of human STAT3 (residues 127–688) (P40763 127-688): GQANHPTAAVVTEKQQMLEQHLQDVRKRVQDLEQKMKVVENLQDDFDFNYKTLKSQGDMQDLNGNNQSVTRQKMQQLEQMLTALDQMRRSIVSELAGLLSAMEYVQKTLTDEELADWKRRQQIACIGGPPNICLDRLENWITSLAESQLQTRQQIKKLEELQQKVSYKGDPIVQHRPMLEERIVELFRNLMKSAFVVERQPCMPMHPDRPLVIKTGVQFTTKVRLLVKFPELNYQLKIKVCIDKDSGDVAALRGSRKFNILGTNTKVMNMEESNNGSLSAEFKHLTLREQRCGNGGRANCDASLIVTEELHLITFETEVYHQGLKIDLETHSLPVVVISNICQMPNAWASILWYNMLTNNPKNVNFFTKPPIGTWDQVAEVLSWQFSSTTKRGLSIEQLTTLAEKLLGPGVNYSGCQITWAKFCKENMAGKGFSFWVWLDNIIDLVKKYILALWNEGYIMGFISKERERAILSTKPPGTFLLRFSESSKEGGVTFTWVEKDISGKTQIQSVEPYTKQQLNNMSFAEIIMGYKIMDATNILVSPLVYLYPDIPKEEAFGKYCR

For `OC[C@H]1O[C@@H](O[C@H]2[C@H](O)[C@@H](O)C(O)O[C@@H]2CO)[C@H](O)[C@@H](O)[C@H]1O` (mixture of isomers) [lactose], the “cellular uptake of lactose” value (cells; stated without reference) is given as “too polar to be taken up by the cells”, the “inhibition of STAT3 phosphorylation” value [1] is given as “did not inhibit” and the “inhibition of β-catenin stability” value [1] is given as “did not inhibit”.

For `OC[C@H]1O[C@H](Sc2ccc(Cl)c(Cl)c2)[C@H](O)[C@@H](n2cc(-c3cc(F)c(F)c(F)c3)nn2)[C@H]1O` [GB1107], the “uptake across cell membranes” value (cells) is given as “improved uptake across cell membranes; also recorded: can penetrate into cells”.

In the case of `OC[C@H]1OC(O)[C@@H](O)[C@@H](O)[C@@H]1O` (stereo partly drawn) [mannose], the “inhibition of STAT3 phosphorylation” value [1] is reported as “did not inhibit” and the “inhibition of β-catenin stability” value [1] is reported as “did not inhibit”.

With IL-6: IL-6 cytokine the “STAT3 phosphorylation on IL-6 treatment” value (AGS cells; AGS cells, IL-6 alone) was “induced STAT3 phosphorylation”.

With YPGQ [peptide of galectin-3 (Y45-Q48)] the “direct binding to the STAT3 SH2 domain” value [2] was “directly bound to the STAT3 SH2 domain” and the “enhancement of STAT3 phosphorylation” value (AGS cells; abstract statement) was “enhanced its phosphorylation”.
